Source: ChEMBL document CHEMBL1806466, “2-Amino-4-methyl-5-phenylethyl substituted-7-N-benzyl-pyrrolo[2,3-d]pyrimidines as novel antitumor antimitotic agents that also reverse tumor resistance” (Bioorg Med Chem, 2011)
Activity calls are given as the source filed them. The rule behind the calls is not given here.

Assays:
MDA-MB-231 = assay: Antitumor activity against human MDA-MB-231 cells after 48 hrs by sulforhodamine B assay; format: functional; conditions: MDA-MB-231, 48 h
Outline: (§1)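 NCI-60 screen, adherent lines: grown in RPMI 1640 with 5% FBS and 2 mM L-glutamine. Seeded at 5,000–40,000 cells/well by doubling time and preincubated 24 h at 37 °C, 5% CO2, with time-zero plates TCA-fixed. Five concentrations (10-fold or half-log) given for 48 h. Fixed with cold TCA (10% final), then SRB-stained and read at A515. GI50 is 50% reduction of net protein increase versus control.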

KM12 = assay: Antitumor activity against human KM12 cells after 48 hrs by sulforhodamine B assay; format: functional; conditions: KM12, 48 h; outline: as §1
SF-268 = assay: Antitumor activity against human SF268 cells after 48 hrs by sulforhodamine B assay; format: functional; conditions: SF-268, 48 h; outline: as §1
A549 = assay: Antitumor activity against human A549 cells after 48 hrs by sulforhodamine B assay; format: functional; conditions: A549, 48 h; outline: as §1
MOLT-4 = assay: Antitumor activity against human MOLT4 cells after 48 hrs by sulforhodamine B assay; format: functional; conditions: MOLT-4, 48 h
Outline: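 NCI-60 screen, suspension lines: grown in RPMI 1640 with 5% FBS and 2 mM L-glutamine. Seeded at 5,000–40,000 cells/well and preincubated 24 h at 37 °C, 5% CO2, with time-zero plates fixed. Five concentrations (10-fold or half-log) given for 48 h. Settled cells fixed with 80% TCA (16% final), then SRB-stained and read at 515 nm. GI50 is from the net growth relative to time zero and control.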

MCF7 [1] = assay: Cytotoxic activity against drug-sensitive Pgp-, MRP1-deficient human MCF7 cells after 48 hrs by sulforhodamine B assay; conditions: MCF7, 48 h
SK-MEL-28 = assay: Antitumor activity against human SK-MEL-28 cells after 48 hrs by sulforhodamine B assay; format: functional; conditions: SK-MEL-28, 48 h; outline: as §1
Malme-3M = assay: Antitumor activity against human MALME-3M cells after 48 hrs by sulforhodamine B assay; format: functional; outline: as §1
Hs-578T = assay: Antitumor activity against human Hs578T cells after 48 hrs by sulforhodamine B assay; format: functional; outline: as §1
PC-3 = assay: Antitumor activity against human PC3 cells after 48 hrs by sulforhodamine B assay; format: functional; conditions: PC-3, 48 h; outline: as §1
[2] = biological target: Multidrug resistance-associated protein 1 (Homo sapiens, UniProt P33527); assay: Reversal of MRP1-mediated multidrug resistance in human MCF7/VP cells assessed as enhancement of cytotoxicity of vincristine after 48 hrs by sulforhodamine B assay; format: cell-based
Outline: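 MCF-7/VP cells plated at ~15% confluency and allowed 24 h to attach. […] Survival by SRB binding. MRP1 Antagonism Score = % survival without vincristine / % survival with vincristine.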

HCC 2998 = assay: Antitumor activity against human HCC2998 cells after 48 hrs by sulforhodamine B assay; format: functional; conditions: HCC 2998, 48 h; outline: as §1
NCI-H460 = assay: Antitumor activity against human NCI-H460 cells after 48 hrs by sulforhodamine B assay; format: functional; conditions: NCI-H460, 48 h; outline: as §1
SK-MEL-2 = assay: Antitumor activity against human SK-MEL-2 cells after 48 hrs by sulforhodamine B assay; format: functional; conditions: SK-MEL-2, 48 h; outline: as §1
HL-60(TB) = assay: Antitumor activity against human HL-60(TB) cells after 48 hrs by sulforhodamine B assay; format: functional; conditions: HL-60, 48 h
Outline: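 NCI-60 screen: cells grown in RPMI 1640 with 5% FBS and 2 mM L-glutamine, seeded at 5,000–40,000 cells/well and incubated 24 h at 37 °C, 5% CO2 before dosing. Five concentrations (10-fold or ½-log dilutions from DMSO stock), 48 h. Suspension cells fixed with 80% TCA (final 16%), stained with 0.4% SRB, A515 read. GI50 calculated against time-zero and control growth.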

A498 = assay: Antitumor activity against human A498 cells after 48 hrs by sulforhodamine B assay; format: functional; conditions: A498, 48 h; outline: as §1
NCI-H522 = assay: Antitumor activity against human NCI-H522 cells after 48 hrs by sulforhodamine B assay; format: functional; conditions: NCI-H522, 48 h; outline: as §1
CAKI-1 = assay: Antitumor activity against human Caki1 cells after 48 hrs by sulforhodamine B assay; format: functional; conditions: CAKI-1, 48 h; outline: as §1
TK-10 = assay: Antitumor activity against human TK10 cells after 48 hrs by sulforhodamine B assay; format: functional; conditions: TK-10, 48 h
Outline: (§2)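 NCI-60 panel lines grown in RPMI 1640 with 5% FBS and 2 mM L-glutamine. Cells plated at 5,000–40,000/well by doubling time, given 24 h before drug, then exposed to five concentrations for 48 h at 37 °C. Time-zero plates fixed with TCA. Cells fixed with TCA, stained with 0.4% SRB, read at 515 nm. GI50 = 50% reduction in net protein increase versus control.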

OVCAR-4 = assay: Antitumor activity against human OVCAR4 cells after 48 hrs by sulforhodamine B assay; format: functional; conditions: OVCAR-4, 48 h; outline: as §1
NCI/ADR = assay: Reversal of Pgp-mediated multidrug resistance in human NCI/ADR cells assessed as enhancement of cytotoxicity of vinblastine after 48 hrs by sulforhodamine B assay; format: cell-based
Outline: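 NCI/ADR cells plated at ~15% confluency and allowed 24 h to attach. […] Survival by SRB binding, each value the mean of three wells, with ethanol solvent controls. Pgp Antagonism Score = % survival without vinblastine / % survival with vinblastine.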

SF-539 = assay: Antitumor activity against human SF539 cells after 48 hrs by sulforhodamine B assay; format: functional; conditions: SF-539, 48 h; outline: as §1
UACC-257 = assay: Antitumor activity against human UACC257 cells after 48 hrs by sulforhodamine B assay; format: functional; conditions: UACC-257, 48 h; outline: as §2
MCF7 [3] = assay: Resistance factor, ratio of IC50 for Pgp-deficient human MCF7/VP cells expressing MRP1 in absence of vincristine to IC50 for drug sensitive human MCF7 cells in presence of 1 nM vincristine
[4] = Cytotoxic activity against drug-resistant […]-deficient human NCI/ADR cells expressing Pgp after 48 hrs by sulforhodamine B assay; format: functional, cell-based; conditions: NCI/ADR-RES
Outline: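 Cells plated at ~15% confluency and allowed 24 h to attach, then exposed to varying test concentrations for 48 h. Survival by SRB binding, reported as % decrease in binding versus ethanol solvent controls, mean of three wells. For NCI/ADR, exposure with 0 or 50 nM vinblastine; for MCF-7/VP, with 0 or 1 nM vincristine.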

HCT-116 = assay: Antitumor activity against human HCT116 cells after 48 hrs by sulforhodamine B assay; format: functional; conditions: HCT-116, 48 h; outline: as §1
786-0 = assay: Antitumor activity against human 786-0 cells after 48 hrs by sulforhodamine B assay; format: functional; conditions: 786-0, 48 h; outline: as §1
NCI-H23 = assay: Antitumor activity against human NCI-H23 cells after 48 hrs by sulforhodamine B assay; format: functional; conditions: NCI-H23, 48 h; outline: as §1

Multidrug resistance-associated protein 1, sequence (P33527 whole entry): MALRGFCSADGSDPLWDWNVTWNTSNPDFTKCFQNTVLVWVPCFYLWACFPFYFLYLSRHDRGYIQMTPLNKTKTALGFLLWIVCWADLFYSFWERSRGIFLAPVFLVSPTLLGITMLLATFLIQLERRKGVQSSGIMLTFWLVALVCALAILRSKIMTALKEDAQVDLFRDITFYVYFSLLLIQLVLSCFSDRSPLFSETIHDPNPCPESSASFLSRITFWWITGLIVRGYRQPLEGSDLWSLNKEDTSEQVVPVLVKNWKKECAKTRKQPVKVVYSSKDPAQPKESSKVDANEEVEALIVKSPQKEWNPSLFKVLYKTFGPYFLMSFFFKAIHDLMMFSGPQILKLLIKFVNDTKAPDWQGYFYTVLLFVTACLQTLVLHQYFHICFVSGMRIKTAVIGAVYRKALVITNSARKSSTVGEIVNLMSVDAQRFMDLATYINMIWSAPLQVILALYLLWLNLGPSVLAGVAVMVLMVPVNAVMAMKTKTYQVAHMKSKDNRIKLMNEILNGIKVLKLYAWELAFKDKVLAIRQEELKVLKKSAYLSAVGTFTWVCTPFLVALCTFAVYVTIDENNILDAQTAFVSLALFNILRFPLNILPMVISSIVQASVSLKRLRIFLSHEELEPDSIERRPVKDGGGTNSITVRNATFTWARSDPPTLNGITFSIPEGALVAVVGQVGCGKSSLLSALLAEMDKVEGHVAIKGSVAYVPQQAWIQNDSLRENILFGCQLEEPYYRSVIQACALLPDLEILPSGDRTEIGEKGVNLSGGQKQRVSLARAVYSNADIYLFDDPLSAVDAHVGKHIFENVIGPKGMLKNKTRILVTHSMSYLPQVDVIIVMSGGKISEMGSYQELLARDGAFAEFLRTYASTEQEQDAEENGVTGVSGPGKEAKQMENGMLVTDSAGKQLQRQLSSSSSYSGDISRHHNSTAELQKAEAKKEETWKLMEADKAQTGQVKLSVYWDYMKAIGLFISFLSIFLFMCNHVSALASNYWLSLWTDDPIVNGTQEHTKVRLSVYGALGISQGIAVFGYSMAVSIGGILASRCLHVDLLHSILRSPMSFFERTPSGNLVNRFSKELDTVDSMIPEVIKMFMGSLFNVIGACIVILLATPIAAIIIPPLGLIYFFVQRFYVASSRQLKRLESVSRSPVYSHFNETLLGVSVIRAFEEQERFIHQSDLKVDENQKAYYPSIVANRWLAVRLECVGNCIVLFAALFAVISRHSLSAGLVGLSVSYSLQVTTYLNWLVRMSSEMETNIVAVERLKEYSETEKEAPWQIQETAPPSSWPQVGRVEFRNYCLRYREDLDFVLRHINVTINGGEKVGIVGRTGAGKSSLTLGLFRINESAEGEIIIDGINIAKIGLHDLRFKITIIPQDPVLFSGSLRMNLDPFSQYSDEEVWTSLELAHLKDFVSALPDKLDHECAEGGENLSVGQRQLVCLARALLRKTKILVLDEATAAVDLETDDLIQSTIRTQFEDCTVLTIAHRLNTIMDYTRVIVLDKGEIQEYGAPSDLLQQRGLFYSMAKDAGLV

Question: For COc1cc(CCc2cn(Cc3ccccc3)c3nc(N)nc(C)c23)c(OC)c(OC)c1OC, which GI50 (MDA-MB-231) is on record?
Answer: 3.69 µM

Question: And the GI50 (KM12)?
Answer: 3.33 µM

Question: And the GI50 (SF-268)?
Answer: 4.4 µM

Question: And the GI50 (A549)?
Answer: 5.33 µM

Question: What about the GI50 (MOLT-4) of the same compound?
Answer: 3.96 µM

Question: And the IC50 (MCF7 [1])?
Answer: 24 µM

Question: And the GI50 (SK-MEL-28)?
Answer: 4.05 µM

Question: And the GI50 (Malme-3M)?
Answer: 10.4 µM

Question: What about the GI50 (Hs-578T) of the same compound?
Answer: 2.46 µM

Question: What about the GI50 (PC-3) of the same compound?
Answer: 3.08 µM

Question: What about the Activity [2] of the same compound?
Answer: Not Active

Question: And the GI50 (HCC 2998)?
Answer: 5.89 µM

Question: And the GI50 (NCI-H460)?
Answer: 2.81 µM

Question: What about the GI50 (SK-MEL-2) of the same compound?
Answer: 5.09 µM

Question: What about the GI50 (HL-60(TB)) of the same compound?
Answer: 2.06 µM

Question: And the GI50 (A498)?
Answer: 2.25 µM

Question: What about the GI50 (NCI-H522) of the same compound?
Answer: 6.05 µM

Question: And the GI50 (CAKI-1)?
Answer: 2.5 µM

Question: What about the GI50 (TK-10) of the same compound?
Answer: 7.62 µM

Question: What about the GI50 (OVCAR-4) of the same compound?
Answer: 8.83 µM

Question: And the Activity (NCI/ADR)?
Answer: Active

Question: What about the GI50 (SF-539) of the same compound?
Answer: 1.86 µM

Question: And the GI50 (UACC-257)?
Answer: 10.4 µM

Question: And the “Ratio IC50” value (MCF7 [3])?
Answer: 0.37

Question: And the IC50 [4]?
Answer: 7 µM

Question: And the GI50 (HCT-116)?
Answer: 3.68 µM

Question: And the GI50 (786-0)?
Answer: 4.5 µM

Question: What about the GI50 (NCI-H23) of the same compound?
Answer: 3.61 µM
